Reference: PubChem BioAssay AID504513 (The Scripps Research Institute Molecular Screening Center, 2011)
Calls of active or inactive are those of the source.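 How the source made its calls: active means PAFAH2 inhibition at least 50% at 0.2 µM with under 50% on each related off-target enzyme; inactive means the rest, including PAFAH2 hits that also hit off-targets.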

Key:
Assay in all cases: PAFAH2 inhibition and serine hydrolase selectivity, late-stage follow-up, cell lysate, fluorescence, gel-based ABPP, BW5147 T-cell proteome, powder samples (AID 504513);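 further: 0% = DMSO-only band intensity and 100% = blank gel background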
ABHD11 = details: BW5147 mouse T-cell proteome, FP-Rh gel ABPP, stronger effect = higher value
Outline: (§1)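 System – mouse BW5147 T-cell soluble lysate · Input – 1 mg/mL soluble protein · Reagent – FP-Rh probe at 2 µM · Compound dosing – 0.02, 0.2 or 1 µM compound · Times – 30 min compound, 30 min probe at 25 °C · Signal – in-gel fluorescence of probe-labelled bands, integrated optical density · Read-out – percent band labelling lost versus DMSO control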

APEH = details: BW5147 mouse T-cell proteome, FP-Rh gel ABPP, stronger effect = higher value
Outline: as §1

ESD = details: BW5147 mouse T-cell proteome, FP-Rh gel ABPP, stronger effect = higher value
Outline: as §1

LYPLA1 = details: BW5147 mouse T-cell proteome, FP-Rh gel ABPP, stronger effect = higher value
Outline: as §1

[1] = target: Platelet-activating factor acetylhydrolase 2, cytoplasmic (Mus musculus) (UniProt Q8VDG7); details: FP-Rh gel ABPP, stronger effect = higher value
Outline: as §1

Platelet-activating factor acetylhydrolase 2, cytoplasmic (Mus musculus), sequence (Q8VDG7 whole entry, looked up): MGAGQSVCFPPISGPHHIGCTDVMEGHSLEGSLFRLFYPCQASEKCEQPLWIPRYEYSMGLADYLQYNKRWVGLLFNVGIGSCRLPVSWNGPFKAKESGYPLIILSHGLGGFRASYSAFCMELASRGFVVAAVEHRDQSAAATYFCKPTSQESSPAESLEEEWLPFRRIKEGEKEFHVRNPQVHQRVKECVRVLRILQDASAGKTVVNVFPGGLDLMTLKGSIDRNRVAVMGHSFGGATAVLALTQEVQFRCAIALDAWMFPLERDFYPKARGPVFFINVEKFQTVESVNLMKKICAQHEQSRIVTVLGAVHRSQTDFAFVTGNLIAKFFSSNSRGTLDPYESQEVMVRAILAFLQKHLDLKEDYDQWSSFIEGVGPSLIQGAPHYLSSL

| Structure (SMILES) | inhibition (ABHD11; at 1 µM) | inhibition (ABHD11; inhibition, at 0.02 µM) [%] | inhibition (ABHD11; inhibition, at 0.2 µM) [%] | inhibition (APEH; at 1 µM) | inhibition (APEH; inhibition, at 0.02 µM) [%] | inhibition (APEH; inhibition, at 0.2 µM) [%] | inhibition (ESD; at 1 µM) | inhibition (ESD; inhibition, at 0.02 µM) [%] | inhibition (ESD; inhibition, at 0.2 µM) [%] | inhibition (LYPLA1; at 1 µM) | inhibition (LYPLA1; inhibition, at 0.02 µM) [%] | inhibition (LYPLA1; inhibition, at 0.2 µM) [%] | inhibition ([1]; PAFAH2, at 1 µM) | inhibition ([1]; PAFAH2, inhibition, at 0.02 µM) [%] | inhibition ([1]; PAFAH2, inhibition, at 0.2 µM) [%] |
| --- | --- | --- | --- | --- | --- | --- | --- | --- | --- | --- | --- | --- | --- | --- | --- |
| O=C(N1CCOCC1)n1ccnn1 | 100% | 0 | 50 | 0% (inactive) | 0 | 0 | 0% (inactive) | 0 | 0 | 0% (inactive) | 0 | 0 | 100% (inactive) | 0 | 0 |
| O=C(N1CCOCC1)n1ncc(-c2cc(F)cc(F)c2)n1 | 100% | 50 | 100 | 100% | 0 | 100 | 50% (inactive) | 0 | 25 | 0% (inactive) | 0 | 0 | 100% | 0 | 100 |
| COc1ccc2cc(-c3cnn(C(=O)N4CCCC4)n3)ccc2c1 | 0% (inactive) | 0 | 0 | 100% (inactive) | 0 | 25 | 0% (inactive) | 0 | 0 | 0% (inactive) | 0 | 0 | 100% | 0 | 100 |
| O=C(N1CCCC1)n1ncc(C(O)(c2ccccc2)c2ccccc2)n1 | 100% | 0 | 100 | 100% | 0 | 100 | 0% (inactive) | 0 | 0 | 0% (inactive) | 0 | 0 | 100% | 0 | 100 |
| O=C(N1CCCC1)n1ncc(-c2ccc(OC(F)(F)F)cc2)n1 | 50% | 0 | 50 | 100% | 0 | 100 | 0% (inactive) | 0 | 0 | 0% (inactive) | 0 | 0 | 100% | 25 | 100 |
| O=C(N1CCCCC1)n1ccnn1 | 50% (inactive) | 0 | 0 | 0% (inactive) | 0 | 0 | 0% (inactive) | 0 | 0 | 0% (inactive) | 0 | 0 | 50% (inactive) | 0 | 0 |
| CN1CCN(C(=O)n2ccnn2)CC1 | 50% (inactive) | 0 | 0 | 0% (inactive) | 0 | 0 | 0% (inactive) | 0 | 0 | 0% (inactive) | 0 | 0 | 0% (inactive) | 0 | 0 |
| O=C(N1CCCC1)n1ncc(-c2ccc(Oc3ccccc3)cc2)n1 | 0% (inactive) | 0 | 0 | 100% | 0 | 100 | 0% (inactive) | 0 | 0 | 0% (inactive) | 0 | 0 | 100% | 100 | 100 |
| CN(C(=O)n1ccnn1)c1ccccc1 | 100% (inactive) | 0 | 0 | 0% (inactive) | 0 | 0 | 0% (inactive) | 0 | 0 | 0% (inactive) | 0 | 0 | 0% (inactive) | 0 | 0 |
